Results of several laboratories.
In brackets after ≈: the same amount, converted by molar mass.
Organism: Escherichia coli

COc1c(C)c(OC(C)=O)c(C)c(O)c1C(=O)/C=C/c1ccccc1 has an MBC of over 5000 µg/mL (microbial killing, broth dilution; ATCC25922).
The inhibition zone of CCN1CCN(C(=O)N[C@@H](C(=O)N[C@@H]2C(=O)N3[C@@H]2SC(C)(C)[C@@H]3C(=O)O)c2ccccc2)C(=O)C1=O is reported as 19 mm (microbial growth, well diffusion; BW25113; 200 µM).
CSc1ccc(-c2nc3ccc(C)cc3[nH]2)cc1 gave an MIC of 32 µg/mL (≈ 126 µM) (microbial growth, broth dilution; ATCC25922).
For CC1(C)S[C@@H]2[C@H](NC(=O)[C@H](N)c3ccccc3)C(=O)N2[C@H]1C(=O)O, the inhibition zone was 21 mm (microbial growth, disc diffusion; 50 µg/disc).
CC1(C)SC2C(NC(=O)C(NC(=O)C3=C(O)C(Cc4ccccc4)NC3=O)c3ccccc3)C(=O)N2C1C(=O)O (stereo not shown) gave an inhibition zone of 12 mm (microbial growth, well diffusion; BW25113; 200 µM).
N=C(N)c1ccc(OCc2ccccc2COc2ccc(C(=N)N)cc2)cc1 has an MIC of over 200 µg/mL (microbial growth, broth dilution; W3110).
For O=C(Cc1ccccc1)Sc1cccccc1=O, the MIC80 was 19.8 µM (≈ 5.08 µg/mL) (microbial growth, broth dilution; ATCC35218).
With N=C(N)c1ccccc1OCc1cccc(COc2ccccc2C(=N)N)c1 the MIC was over 200 µg/mL (microbial growth, broth dilution; BW25113).
COc1ccc(-n2cc(COc3cccc4cccnc34)nn2)cc1 has an IC50 of 376 µg/mL (microbial growth, broth dilution; ATCC25922).
For CC(C)Oc1c(NC(=O)c2ccc(NC(=O)[C@H](CC(N)=O)NC(=O)c3ccc(CNC(=O)c4ccc(C#N)cc4)cc3)cc2)ccc(C(=O)Nc2ccc(C(=O)O)cc2)c1O, the MIC was over 64 µg/mL (microbial growth; DSM1116).
The inhibition zone of COc1cc(C=Cc2cc(-c3ccc(N(C)C)cc3)nc(O)n2)ccc1O is reported as 6 mm (microbial growth, disc diffusion; ATCC25922; 250 µg/mL).
O=S(=O)(Oc1cccc2cccnc12)c1cccs1 has an IC50 of 165 µg/mL (microbial growth, broth dilution; ATCC25922).
For O=C(N/N=C/c1ccc([N+](=O)[O-])o1)c1ccc(O)cc1, the MIC90 was 0.98 µg/mL (≈ 3.56 µM) (microbial growth; ATCC35218).
For CCCCS(=O)(=O)Oc1cccc2cccnc12, the IC50 was 194 µg/mL (microbial growth, broth dilution; ATCC25922).
Cc1sc(C)c(-c2ccc(O)c(O)c2)c1Br gave an IC50 of 10.8 µM (microbial growth; AS19; 10 h).
Clc1ccc(-c2nc3ccccc3n2Cc2ccccc2)cc1 gave an MIC of 128 µg/mL (≈ 401 µM) (microbial growth, broth dilution; ATCC25922).
For O=C(Sc1cccccc1=O)c1cccc(C(F)(F)F)c1, the MIC80 was 19.8 µM (≈ 6.14 µg/mL) (microbial growth, broth dilution; ATCC35218).
The MIC of CC(C)Oc1c(NC(=O)c2ccc(NC(=O)[C@H](CC(N)=O)NC(=O)c3ccc(NC(=O)c4ccc(C#N)c(F)c4)cc3)cc2)ccc(C(=O)Nc2ccc(C(=O)O)cc2)c1O is reported as 0.25 µg/mL (≈ 0.301 µM) (microbial growth; DSM1116).
O=C(O)c1cn(C2CC2)c2cc(N3CCNCC3)c(F)cc2c1=O has an IC50 of 0.125 µg/mL (microbial growth, broth dilution; ATCC25922).
COc1ccc(-c2nc3ccc(C)cc3[nH]2)cc1OC has an MIC of 64 µg/mL (≈ 239 µM) (microbial growth, broth dilution; ATCC25922).
Cc1ccc(C(C)C)cc1OCc1cn(-c2ccc(F)cc2)nn1 gave an IC50 of 1580 µg/mL (microbial growth, broth dilution; ATCC25922).
COc1cc(C=CC(=O)CC(c2ccc(N(C)C)cc2)n2ccnc2)ccc1O (stereo not shown) gave an inhibition zone of 8.67 mm (microbial growth, disc diffusion; ATCC25922; 500 µg/mL).
With N=C(N)c1ccc(OCCC(CCOc2ccc(C(=N)N)cc2)c2ccccc2)cc1 (stereo not shown) the MIC was over 200 µg/mL (microbial growth, broth dilution; ATCC25922).
For NS(=O)(=O)c1ccc(-n2cc(COc3cccc4cccnc34)nn2)cc1, the IC50 was 880 µg/mL (microbial growth, broth dilution; ATCC25922).
C=CCOc1c(C)c(O)c(C(=O)/C=C/c2ccccc2)c(OC)c1C gave an MBC of over 5000 µg/mL (microbial killing, broth dilution; ATCC25922).
